Data: ChEMBL document CHEMBL1153425, “Inhibitory effects of sesquiterpene lactones isolated from Eupatorium chinense L. on IgE-mediated degranulation in rat basophilic leukemia RBL-2H3 cells and passive cutaneous anaphylaxis reaction in mice” (Bioorg Med Chem, 2009)
Activity calls are given as the source filed them. The rule behind the calls is not given here.

Columns and labels:
[1] = test system: Radical scavenging activity; assay: Antioxidant activity assessed as DPPH-radical scavenging activity at 10 uM; assay type: functional
[2] = test system: RBL-2H3; assay: Inhibition of DNP/BSA-stimulated intracellular ROS release in IgE-sensitized rat RBL2H3 cells at 10 uM after 30 mins using CM-H2DCF-DA probe by fluorimetry; assay type: functional, cell-based
In short: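 IgE-sensitized RBL-2H3 cells (5×10^4/well) are loaded with 10 µM CM-H2DCF-DA for 30 min at 37 °C and washed with PBS. They are then exposed 30 min to 10 µM compound and stimulated with DNP-BSA (10 µg/ml). DCF fluorescence is read at ex 490/em 530 nm.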

[3] = test system: RBL-2H3; assay: Inhibition of DNP/BSA-stimulated ERK1/2 phosphorylation in IgE-sensitized rat RBL2H3 cells after 10 mins by Western blot; assay type: functional, cell-based
In short: (§1)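 Compound-treated, IgE-sensitized RBL-2H3 cells are stimulated with DNP-BSA for 10 min and lysed in RIPA buffer with protease and phosphatase inhibitors. Lysate (20 µg protein) is run on SDS-PAGE and blotted to PVDF. Membranes are blocked with 5% milk/TPBS and probed with primary antibodies, then […] secondaries. Detection is by ECL chemiluminescence.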

[4] = test system: RBL-2H3; assay: Inhibition of DNP/BSA-stimulated ratio of phospho-Akt to total-Akt level in IgE-sensitized rat RBL2H3 cells after 10 mins by Western blot; assay type: functional, cell-based; in short: as §1
[5] = test system: RBL-2H3; assay: Inhibition of DNP/BSA-stimulated JNK1/2 phosphorylation in IgE-sensitized rat RBL2H3 cells after 10 mins by Western blot; assay type: functional, cell-based; in short: as §1
[6] = test system: RBL-2H3; assay: Inhibition of DNP/BSA-stimulated p38MAPK phosphorylation in IgE-sensitized rat RBL2H3 cells after 10 mins by Western blot; assay type: functional, cell-based; in short: as §1
[7] = test system: RBL-2H3; assay: Inhibition of A-23187-stimulated beta-hexosamonidase release in IgE-sensitized rat RBL2H3 cells at 5 to 10 uM after 30 mins; assay type: functional, cell-based
[8] = test system: RBL-2H3; assay: Inhibition of DNP/BSA-stimulated histamine release in IgE-sensitized rat RBL2H3 cells at 5 to 10 uM after 30 mins by fluorimetry; assay type: functional, cell-based
In short: (§2)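 RBL-2H3 cells are plated at 5×10^5 cells/ml, cultured 1 h, then sensitized 24 h with mouse anti-DNP IgE (0.45 µg/ml). After washes, cells sit in Siraganian buffer (pH 7.2; 5.6 mM glucose, 1 mM CaCl2, 0.1% BSA) at 37 °C for 10 min. They are pretreated with 5 or 10 µM compound at 37 °C for 30 min, then challenged with DNP-BSA (10 µg/ml) for 10 min. The reaction is stopped on ice and supernatant taken. Read-outs: β-hexosaminidase by 1 mM p-nitrophenyl-N-acetyl-β-D-glucosaminide in citrate pH 4.5, 37 °C 1 h, A405; histamine by n-butanol/chloroform extraction and o-phthalaldehyde fluorescence (ex 360/em 450), expressed as % inhibition relative to positive and negative controls. Values are mean ± SEM, n=10.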

[9] = test system: RBL-2H3; assay: Inhibition of DNP/BSA-stimulated intracellular calcium release in IgE-sensitized rat RBL2H3 cells at 10 uM after 30 mins by fluorimetry; assay type: functional, cell-based
In short: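 IgE-sensitized (0.45 µg/ml anti-DNP IgE, 24 h) RBL-2H3 cells at 5×10^4/well are loaded with Fluo-3 AM for 1 h. They are then incubated 30 min in loading buffer containing 10 µM compound. Ca2+ change after DNP-BSA (10 µg/ml) is read by fluorescence plate reader, ex 490/em 530 nm. Values are mean ± SEM, n=32.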

[10] = test system: RBL-2H3; assay: Inhibition of DNP/BSA-stimulated beta-hexosamonidase release in IgE-sensitized rat RBL2H3 cells at 5 to 10 uM after 30 mins by colorimetry; assay type: functional, cell-based; in short: as §2

C=C1C(=O)O[C@H]2/C=C(/C)[C@@H](OC(C)=O)C/C=C(\CO)C[C@@H](OC(=O)C(C)CC)[C@@H]12 (stereo not given in full)
Activity [1]: inactive | Activity [2]: inactive | Activity [3]: inactive | Activity [4]: Active | Activity [5]: inactive | Activity [6]: Active

C=C1C(=O)O[C@@H]2/C=C(\C)[C@@H](O)C/C=C(\C)C[C@@H](OC(=O)/C(=C\C)CO)[C@@H]12
Activity [1]: inactive | Activity [2]: inactive | Activity [3]: inactive | Activity [4]: Active | Activity [5]: inactive | Activity [6]: Active

C=C1C(=O)O[C@@H]2/C=C(\C)C[C@H](O)/C=C(\C)C[C@@H](OC(=O)/C(=C\C)CO)[C@@H]12
Activity [1]: inactive | Activity [7]: Active | Activity [2]: inactive | Activity [8]: Active | Activity [3]: inactive | Activity [4]: Active | Activity [5]: inactive | Activity [9]: Active | Activity [10]: Active | Activity [6]: Active

C=C1C(=O)O[C@@H]2/C=C(\C)[C@@H](O)C/C=C(/C=O)C[C@@H](OC(=O)C(C)CC)[C@@H]12 (stereo not given in full)
Activity [1]: inactive | Activity [7]: Active | Activity [2]: inactive | Activity [8]: Active | Activity [3]: inactive | Activity [4]: Active | Activity [5]: inactive | Activity [9]: Active | Activity [10]: Active | Activity [6]: Active

C=C1C(=O)O[C@@H]2/C=C(/C)[C@@H](OC(C)=O)C[C@H]3O[C@]3(C)C[C@@H](OC(=O)/C(=C/C)CO)[C@@H]12
Activity [1]: inactive | Activity [2]: inactive | Activity [3]: inactive | Activity [4]: Active | Activity [5]: inactive | Activity [6]: Active

C=C1C(=O)O[C@H]2/C=C(/C)[C@@H](OC(C)=O)C/C=C(\C)C[C@@H](OC(=O)/C(=C/C)CO)[C@@H]12
Activity [1]: inactive | Activity [2]: inactive | Activity [3]: inactive | Activity [4]: Active | Activity [5]: inactive | Activity [6]: Active

C=C1C(=O)O[C@H]2/C=C(/C)[C@H](OC(C)=O)C[C@@H]3O[C@]3(C)C[C@@H](OC(=O)/C(=C/C)CO)[C@@H]12
Activity [1]: inactive | Activity [2]: inactive | Activity [3]: inactive | Activity [4]: Active | Activity [5]: inactive | Activity [6]: Active
